# Shown is part of a subset that was picked to be rich in hits.
# PolyA inhibitor: inhibitors of polyadenylation in S. cerevisiae | actives 0.02% (n = 300,000) | activity score, % at 12 µM | S. cerevisiae SKY197-pL101 polyadenylation reporter, beta-gal luminescence; efflux-impaired pdr1/pdr3 knockout yeast; score 100 = 6 SD above DMSO;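 active means lowest replicate activity score at least 50, where 100 means six control SD above control mean; inconclusive means lowest score under 50 but half or more replicates reach 50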;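 further: yeast exposed to compound for 9 h at 30 °C; higher score means more reporter readthrough which indicates perturbed polyadenylation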
# NLRP3 yeast inh: blocks the NALP3 inflammasome reconstituted in yeast. inhibition, % at 10 µM. actives 0.39% (n = 330,000). Yeast reconstituted NLRP3/ASC/caspase-1, beta-gal luminescence, 24 h;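 active means inhibition of 50% or more; inactive means inhibition below 50%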;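 further: plate controls were induced DMSO wells for no effect and uninduced yeast grown without galactose for full effect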
# Calb FLC: C. albicans growth modulation with fluconazole; AID 1979; growth inhibition, % (concentration not given with the values); actives 0.57% (n = 300,000); C. albicans CaCi-2 (fluconazole-resistant clinical isolate) + fluconazole, Alamar Blue growth, 48 h;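 active means growth inhibition above about 58% in most replicates, limit read from the data, passing the limit was not always enough; inconclusive means exactly half the replicates above a set limit; inactive means most replicates below a set limit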;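 further: all wells also contain fluconazole at 8 µg/ml as a sub-toxic cotreatment; 0% = median of DMSO wells and 100% = median of geldanamycin control wells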
# NALP1 inh: blocks the NALP1 inflammasome reconstituted in yeast; S. cerevisiae NALP1/ASC/caspase-1 growth, X-gal OD620, 72 h; inhibition, % at 10 µM; actives 0.61% (n = 280,000); AID 2071; in the data active means inhibition mostly above about 24%, no sharp cut-off; inactive means mostly below about 32%
# L major viab: inhibitors of Leishmania major promastigote growth | Leishmania major promastigotes, resazurin fluorescence viability | inhibition, % at 10 µM | actives 9% (n = 200,000); in the data active means inhibition above about 50%;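 further: promastigotes grown with compound for 44 hours at 28 °C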
# T cruzi repl: blocks replication of Trypanosoma cruzi; T. cruzi beta-gal in NIH3T3, luminescence, 90 h; inhibition, % (no concentration beside the values); actives 1.4% (n = 300,000); AID 1885;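 active means mean inhibition across valid replicates above about 55%, limit read from the data; inconclusive means mean below that limit but half or more replicates reach it; inactive means mean below it, under half of replicates reach it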;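 further: signal also drops with host cell toxicity which is not excluded here; 0% = plate median of DMSO wells and 100% = zero luminescence signal; higher percent means less beta-gal luminescence so fewer parasites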
#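 System: Mouse NIH/3T3 fibroblasts infected with β-gal-expressing T. cruzi Tulahuen C4 | Quantity: NIH/3T3 cells, 5,000 per well | Reagent: 5000 reporter trypomastigotes per well | Dosing: Compound pinned at 50 nL/well, DMSO | Schedule: 3 h host attachment, then at least 90 h co-culture | Detection: GalScreen luminescence, 60 min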
# * hit, by the source's call; ? = inconclusive; . = not tested or not shown.
SMILES,PolyA inhibitor,NLRP3 yeast inh,Calb FLC,NALP1 inh,L major viab,T cruzi repl
O=C(NCc1ccc(Cl)cc1)C(=O)NCC(c1cccnc1)N1CCN(c2ccc(F)cc2)CC1 (configuration not stated),27,21,20,2,94*,53
O=c1c(Cl)c(Cl)cnn1Cc1nnc(-c2ccc(Cl)cc2)o1,-23,.,21,-8,100*,60*
COc1cccc(-n2nnnc2S(C)(=O)=O)c1,-51,-21,105*,18,97*,49
CCn1c(=O)c2cc(C(=O)NCCN(C)C)sc2c2ccccc21,-2,-4,-6,16,.,22
CCNC(=S)NC1CC2CCCC(C1)N2Cc1ccco1 (configuration not stated),17,18,-3,9,-5,-19
C(=C\c1ccccc1)/C=N/Nc1nc2ccccc2[nH]1,18,18,-15,37,37,49
O=C(Nc1nnc(SCC(=O)N2CCCc3ccccc32)s1)c1cccc2ccccc12,20,-6,16,18,96*,-4
CC(C)OC(=O)CCCCCN1C(=O)CSC1=S,-10,11,1,24,37,56*
CCOc1cccc(/C=N/NC(=S)Nc2ccccc2[N+](=O)[O-])c1O,14,23,-20,9,95*,5
CCN(CC)CCN(C(=O)c1ccc(Br)s1)c1nc2cc3c(cc2s1)OCO3,0,4,-5,-32,-4,29
COCc1nc2ccccc2n1Cc1cccc(C)c1,9,-31,-6,17,-1,13
COc1ccccc1N1CCN(C(=O)CSc2nc(N)cc(=O)[nH]2)CC1,22,19,12,41*,-5,6
CCC(c1nnnn1CC1CCCO1)N(CCCO)Cc1cc2cccc(C)c2[nH]c1=O (configuration not stated),8,-14,5,-1,-2,-3
CC(C)CCNC(=O)C(c1ccc(O)cc1)N(Cc1cccs1)C(=O)C1COc2ccccc2O1 (configuration not stated),4,9,5,-36,100*,64*
CCOc1ccc(-c2csc(NC(=O)CSC3=NC(=O)CN3C(C)=O)n2)c2ccccc12,27,17,-2,10,-1,-2
O=C(Nc1nc(-c2ccco2)c(-c2ccco2)s1)c1c(F)cccc1Cl,.,12,.,.,.,.
CCC(=O)N1CCc2cc(S(=O)(=O)NCCN3CCC(C)CC3)ccc21,10,0,11,2,54*,6
CN1CCN(C2=C(Cl)C(=O)C(c3cnc(N4CCCCC4)s3)=C(Cl)C2=O)CC1,8,15,-7,72*,7,30
CCOc1ccc(CNC(=O)c2ccc(Sc3ccc(Cl)cc3)c(NC(C)=O)c2)cc1,-7,21,3,25,95*,48
O=C(CC(Nc1ccccc1Cl)C(=O)O)c1ccccc1 (configuration not stated),3,14,16,-3,3,-24
NC1=Nc2cccc3cccc1c23,4,17,20,13,52*,-11
CCOC(=O)c1sc2nc(C)c([N+](=O)[O-])c(COC)c2c1N,-9,32,-1,19,-9,7
COc1ccc2cc(C(=O)C3CCCN(Cc4cnc(N5CCOCC5)s4)C3)ccc2c1 (configuration not stated),-11,36,-11,7,10,41
CC(C)N(Cc1nc(-c2ccc(Cl)cc2)no1)C(=O)CN(C)S(=O)(=O)c1ccc(Cl)cc1,11,5,-17,10,12,56*
Cc1ccc(S(=O)(=O)N2CCC(C(=O)N3CCN(Cc4ccccc4)CC3)CC2)cc1,.,5,.,11,-5,.
O=C1CC(c2cc(Br)ccc2F)c2cc3c(cc2N1)CCC3 (configuration not stated),-34,25,1,6,1,-10
O=S1(=O)CCN2N=C(C34CC5CC(CC(C5)C3)C4)SC2=N1,7,18,-30,10,-1,0
COC(=O)C1=C(C)N(c2cc(Cl)cc(Cl)c2)C(=O)C1,3,-6,28,-19,87*,-8
COc1ccc(CCn2c(-c3cc([N+](=O)[O-])cc([N+](=O)[O-])c3)nc3nc4ccccc4nc32)cc1OC,-20,14,-3,29,80*,62*
Cc1ccc(S(=O)(=O)N2CCN(C3CCN(Cc4ccccc4)CC3)CC2)cc1,.,24,.,15,98*,.

# Screening data deposited in PubChem BioAssay by several laboratories.
